# AHR act: activators of human aryl hydrocarbon receptor; P35869; AHR-responsive luciferase reporter cells, luminescence; activation, % at 5 µM; hit rate 2.5% among 320,000; AID 2796; in the data active = activation above about 47%;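 also: 0% = vehicle wells and 100% = reference agonist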
# Target sequence (P35869 whole entry, looked up): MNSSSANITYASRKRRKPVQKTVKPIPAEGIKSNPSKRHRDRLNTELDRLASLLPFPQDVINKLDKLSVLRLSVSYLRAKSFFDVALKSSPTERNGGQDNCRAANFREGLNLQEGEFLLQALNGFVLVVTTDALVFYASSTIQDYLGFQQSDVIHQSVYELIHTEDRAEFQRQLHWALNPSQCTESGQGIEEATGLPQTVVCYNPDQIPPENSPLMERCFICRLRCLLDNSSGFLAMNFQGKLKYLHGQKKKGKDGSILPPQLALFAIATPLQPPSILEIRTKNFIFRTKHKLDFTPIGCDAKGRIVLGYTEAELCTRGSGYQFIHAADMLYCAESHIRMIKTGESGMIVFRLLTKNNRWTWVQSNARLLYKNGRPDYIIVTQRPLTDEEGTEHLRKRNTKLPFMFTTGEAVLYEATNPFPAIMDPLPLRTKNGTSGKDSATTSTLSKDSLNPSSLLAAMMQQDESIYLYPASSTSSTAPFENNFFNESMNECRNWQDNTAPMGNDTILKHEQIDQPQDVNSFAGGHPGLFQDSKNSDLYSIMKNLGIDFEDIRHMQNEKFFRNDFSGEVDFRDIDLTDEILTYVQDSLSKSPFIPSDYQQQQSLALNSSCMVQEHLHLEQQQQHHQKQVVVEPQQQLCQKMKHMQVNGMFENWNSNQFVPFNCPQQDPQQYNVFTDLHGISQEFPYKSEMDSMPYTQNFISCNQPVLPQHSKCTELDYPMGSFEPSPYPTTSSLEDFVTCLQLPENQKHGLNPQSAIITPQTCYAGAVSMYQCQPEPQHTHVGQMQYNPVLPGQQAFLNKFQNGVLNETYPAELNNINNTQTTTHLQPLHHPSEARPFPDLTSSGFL
# GAA850 FXN act: activators of GAA850 frataxin (FXN) promoter | activation, % at 6 µM | HEK293 lucGAA850 FXN promoter luciferase reporter, 24 h; percent of 10 µM SAHA response | hit rate 0.56% among 360,000 | AID 540364;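 active = activation above the average of all compounds screened plus 3 SD, cutoff fixed separately per campaign, cut at about 7.5% in these data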;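 also: 0% = DMSO wells and 100% = 10 µM SAHA wells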
# MC4R barr agon: agonists of human melanocortin 4 receptor (MC4R) beta-arrestin | P32245 | U2OS MC4R beta-arrestin complementation, luminescence; percent of melanotan II response, DMSO zero | activation, % at 8.9 µM | hit rate 0.98% among 360,000 | AID 540308;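 active = activation above a per-plate cutoff, the mean activation of sample wells on that plate plus 3 SD, cut at about 8% in these data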
# HTR2A ag: activates the mouse 5-HT2A serotonin receptor. CHO-K1 mHTR2A beta-arrestin complementation, luminescence; percent of 30 µM serotonin response. AID 624169. hit rate 0.66% among 360,000. P35363. activation, % at 7.6 µM;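 active = activation above a run cutoff, the mean activation of all tested compounds plus 3 SD, cut at about 14% in these data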;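 also: 0% = plate median of compound wells and 100% = 30 µM serotonin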
# MC4R antag cAMP: antagonists of human melanocortin 4 receptor (MC4R); P32245; MC4R-expressing cells, MTII-stimulated cAMP, LANCE TR-FRET; AID 540295; hit rate 0.48% among 360,000; inhibition, % at 6.5 µM;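 active = inhibition above its plate's cutoff, the mean of tested wells on that plate plus 3 SD, cut at about 29% in these data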;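 also: 0% = Melanotan II alone and 100% = Melanotan II plus saturating MCL0020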
#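 System – human MC4R-expressing U2OS cells · Also added – Melanotan II · Dosing – one concentration, 6.5 µM nominal · Timing – 30-min compound, 1-h challenge, 1-h detection, room temperature · Measured by – Eu-cAMP/anti-cAMP TR-FRET, emission 671 nm · Replicates – singlicate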
# MC4R barr ag: human MC4R beta-arrestin agonism confirmation. shares compounds with MC4R barr agon. U2OS MC4R beta-arrestin recruitment, luminescence; scaled DMSO 0%, Melanotan II 100%. activation, % at 8.9 µM. hit rate 31% among 2,400;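 active = mean activation across replicates above the hit cutoff set in the earlier primary screen, cut at about 8% in these data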
# MOR DOR agonist: activates mu-delta opioid heterodimer, MC4R agonist counter-screen. hit rate 5.8% among 2,400. U2OS PathHunter beta-arrestin, beta-gal luminescence; percent of deltorphin B response, DMSO zero. shares compounds with MC4R barr agon. activation, % at 9.2 µM. AID 602194;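 active = mean activation across replicates exceeds the hit threshold derived in the earlier primary screen, cut at about 18% in these data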;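 also: 100% = deltorphin B at 0.9 µM final and 0% = DMSO alone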
# Starred values were filed as active, the others as inactive; nt = no result shown. Shown are actives, neighbours in structure and some others; about 4.7% of the full set was active somewhere.
SMILES,AHR act,GAA850 FXN act,MC4R barr agon,HTR2A ag,MC4R antag cAMP,MC4R barr ag,MOR DOR agonist
Cc1cc(C)c2nc(NNC(=O)c3cc(=O)c4ccccc4o3)sc2c1,46,-1,-2,0,0,nt,nt
CCOc1ccccc1C(=O)Nc1ccccc1O,25,0,0,-6,7,nt,nt
Cc1ccc(N=Nc2ccc(O)c3ncccc23)cc1,47*,4,11*,-3,16,-1,0
C=CCn1c(SCC(=O)OCC)nc2cc(C(=O)NCc3ccco3)ccc2c1=O,-2,1,-1,1,-5,nt,nt
Cc1cc(NC(=O)CCSc2nc(-c3ccco3)cc(C(F)(F)F)n2)no1,0,0,9.9*,2,8,3,6
Oc1ccccc1Nc1nc(NCC2CCCO2)c2ccccc2n1 (stereo not drawn),0,-5,-2,-9,6,nt,nt
Cc1c(C(=O)N2CCN(C(=O)c3ccccc3)CC2)oc2ccc(F)cc12,16,-1,0,2,4,nt,nt
COc1ccc(CCNC(=O)CSc2cn(Cc3ccccc3)c3ccccc23)cc1OC,2,0,13*,-1,-12,6,4
O=C(Nc1ccc(F)cc1F)c1csc(-c2cccs2)n1,29,5,15*,4,-2,0,4
O=C(CSc1nc(CCC2CCCC2)nc2ccccc12)NCc1ccc2c(c1)OCO2,10,5,20*,-4,25,3,6
Cc1ccc(Nc2nc(-c3ccc(F)cc3)cs2)nc1,nt,5,4,-2,20,nt,nt
COc1ccc(OC)c(NC(=O)c2cc(-c3cc(C)ccc3O)n[nH]2)c1,nt,4,10*,6,0,2,15
O=C(OCC(O)C(O)C(O)C(SCc1ccccc1)SCc1ccccc1)c1ccccc1 (stereo not drawn),nt,0,17*,4,6,14*,11
CCCC(=O)Oc1ccccc1C1SCc2cc(C)c(C)cc2CS1,-3,-2,16*,5,10,5,4
CCCCN(C(=O)c1cc(S(=O)(=O)N2CCCCC2)ccc1Cl)c1c(N)n(CC(C)C)c(=O)[nH]c1=O,nt,0,-1,-5,1,nt,nt
CC(C)(C)NC(=O)CSc1ncccc1-c1nc2ccccc2[nH]1,14,0,-1,-6,6,nt,nt
CCc1cc(=O)oc2cc(C)cc(OC(C)C(=O)NCc3cccnc3)c12 (stereo not drawn),12,0,-3,-3,9,nt,nt
O=C(COC(=O)c1ccc2ccccc2c1)Nc1ncc(C(F)(F)F)cc1Cl,4,1,10*,1,3,6,4
O=C(Nc1ccc([N+](=O)[O-])cc1Cl)c1cccc([N+](=O)[O-])c1,nt,2,12*,2,5,7,11
Cc1cc(-c2ccccc2)nc(Nc2nc3c(C)cccc3c(=O)[nH]2)n1,nt,1,19*,-4,-10,6,3
C=CCN1C(=O)C2(NNc3ccccc3O2)c2ccccc21 (stereo not drawn),39,-2,9.8*,9,2,10*,5
c1cc2c(cc1C1CCCCC1)c1c3n2CCCNC3CCC1 (stereo not drawn),2,0,15*,4,-12,32*,11
CC(=O)c1c(C)[nH]c(C(=O)NNC(=O)COc2ccc(Cl)cc2C)c1C,1,0,-4,1,22,nt,nt
O=C(Nc1ccc2c(c1)OCO2)c1cc(-c2ccc(O)cc2)on1,12,4,11*,-3,-5,4,7
CC(=O)N(Cc1c(C)nn(-c2ccccc2)c1Cl)c1ccc(Cl)cc1,3,-2,0,-2,0,nt,nt
SMILES,AHR act,GAA850 FXN act,MC4R barr agon,HTR2A ag,MC4R antag cAMP,MC4R barr ag,MOR DOR agonist
Cc1ccc2cc(C)c(SCC(=O)Nc3cc(C)on3)nc2c1,3,-2,20*,-5,18,6,3
Cc1cccc(NC(=O)c2nc[nH]c2C(=O)NC[C@@H](C)O)c1,nt,-2,0,-3,7,nt,nt
Cc1ccc(C)c(CC(=O)N2CCCC(c3cc(C(=O)Nc4ccccc4Cl)no3)C2)c1 (stereo not drawn),nt,0,-1,-2,11,nt,nt
OCCN1CCN(c2nc(-c3ccccc3)nc3c2oc2ccccc23)CC1,-2,1,23*,-8,2,15*,11
COc1ccc(-c2cc3nc(C)cc(N4CCN(C(=O)c5cccnc5)CC4)n3n2)cc1,nt,0,-1,2,12,nt,nt
O=C(Nc1ccc(N2CCOCC2)cc1)c1ccc2nc(-c3ccco3)c(-c3ccco3)nc2c1,4,-5,10*,1,-14,-1,17
Nc1ccn(C2OC(COC(=O)C34CC5CC(CC(C5)C3)C4)C(O)C2O)c(=O)n1 (stereo not drawn),nt,2,-1,3,0,nt,nt
CCCc1cc(=O)[nH]c(SC(C)C(=O)N2c3ccccc3CC2C)n1 (stereo not drawn),3,1,0,-2,7,nt,nt
N#Cc1nc(-c2ccc(OCc3ccccc3)cc2)oc1NCCCn1ccnc1,30,-3,0,-2,1,nt,nt
Cc1nn(Cc2ccc([N+](=O)[O-])cc2)c(=O)n1N(C)c1ncc(C(F)(F)F)cc1Cl,1,6,-1,-2,0,nt,nt
CC1(Cc2cc(Cl)ccc2C(F)(F)F)C(=O)Nc2cc(F)ccc21 (stereo not drawn),nt,0,0,-4,2,nt,nt
CC(C)CC(N)c1csc(NC(=O)C(c2ccccc2)c2ccccc2)n1 (stereo not drawn),nt,-3,13*,10,-1,16*,24*
COc1cc(NC(=O)c2cc3c(=O)n(C)c4ccccc4c3n2C)cc(OC)c1OC,5,1,31*,0,3,1,7
Cc1cc(C)cc(OCC(=O)OCC(=O)NCc2ccco2)c1,-1,-1,0,-2,6,nt,nt
Cc1ccc(NS(=O)(=O)c2ccc(-n3cccn3)cc2)cc1Cl,nt,-2,13*,4,13,0,8
NC(=O)CSc1nc2ccc([N+](=O)[O-])cc2[nH]1,7,2,-2,1,4,nt,nt
CC(=O)c1ccc(NC(=O)CNc2cc(S(=O)(=O)N3CCOCC3)ccc2N2CCCC2)cc1,nt,0,1,0,5,nt,nt
COc1ccc2c(c1)CCCC2NS(=O)(=O)OCC(Cl)(Cl)Cl (stereo not drawn),2,-1,10*,1,9,3,10
Nc1ccc2oc(-c3ccccc3Cl)nc2c1,-12,-8,1,-1,13,nt,nt
COc1ccc(NC(=O)Nc2nnc(-c3ccccc3SCc3ccccc3)s2)cc1,51*,-1,18*,-1,1,17*,5

# Screening data from PubChem.
